The results in this text go back to ChEMBL document CHEMBL3414544, “PAINS in the assay: chemical mechanisms of assay interference and promiscuous enzymatic inhibition observed during a sulfhydryl-scavenging HTS” (J Med Chem, 2015).

Data set [1] addresses T1, Histone acetyltransferase RTT109 (Saccharomyces cerevisiae (strain ATCC 204508 / S288c) (Baker's yeast)) (UniProt Q07794).
T1 sequence (whole entry): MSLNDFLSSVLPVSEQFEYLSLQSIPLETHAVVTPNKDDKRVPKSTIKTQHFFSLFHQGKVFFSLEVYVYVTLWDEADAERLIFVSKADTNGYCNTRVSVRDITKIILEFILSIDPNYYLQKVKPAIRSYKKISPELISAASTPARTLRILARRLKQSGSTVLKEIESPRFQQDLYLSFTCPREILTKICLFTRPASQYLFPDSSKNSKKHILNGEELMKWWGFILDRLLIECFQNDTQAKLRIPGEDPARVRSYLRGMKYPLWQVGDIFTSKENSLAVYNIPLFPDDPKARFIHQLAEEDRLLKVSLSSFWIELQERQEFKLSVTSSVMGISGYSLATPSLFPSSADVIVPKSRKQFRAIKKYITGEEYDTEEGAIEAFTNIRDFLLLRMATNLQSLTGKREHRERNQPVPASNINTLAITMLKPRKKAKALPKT
Kind of data set: Inhibition of Vps75-stimulated recombinant Saccharomyces cerevisiae histone acetyltransferase Rtt109 assessed as H3K27 acetylated product at […] after 45 mins by Slot bolt inhibiton assay.

Data set [2] is described as follows: Fluorescence quenching in HTS buffer with […] CoA assessed as fluorescence signal reduction at 10 uM after 10 mins. Type of data set: physicochemical.
Data set [3] in a line: Fluorescence quenching in HTS buffer with 20 uM 7-diethylamino-3-(4'-maleimidyl-phenyl)-4-methylcoumarin assessed as fluorescence signal reduction at 10 uM after 10 mins. Type of data set: physicochemical.
For data set [4], the target named is T1, Histone acetyltransferase RTT109 (Saccharomyces cerevisiae (strain ATCC 204508 / S288c) (Baker's yeast)). Briefly: Inhibition of Vps75-stimulated recombinant Saccharomyces cerevisiae histone acetyltransferase Rtt109 assessed as H3K56 acetylated product at […] after 45 mins by Slot bolt inhibiton assay.
Data set [5] has as its target T2, Histone acetyltransferase RTT109 (Saccharomyces cerevisiae (strain ATCC 204508 / S288c) (Baker's yeast), UniProt Q07794).
T2 sequence (Q07794 whole entry): T1 sequence (whole entry)
Kind of data set: Inhibition of Vps75-stimulated recombinant Saccharomyces cerevisiae histone acetyltransferase Rtt109 using Asf1-dH3-H4 as substrate assessed as coenzyme A production after 45 mins by CPM based HTS assay. Particulars: read-out: IC50. The gist of the method:
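Recombinant Rtt109–Vps75 at 50 nM, with Asf1–dH3–H4 as substrate and acetyl-CoA as acetyl donor. Buffer contained freshly prepared 0.01% Triton X-100. The CoA product was detected by fluorescence of its CPM adduct. Plates had Z′ ≥0.5. IC50 came from a four-parameter variable-slope fit.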

Data set [6] can be described thus: Fluorescence quenching in HTS buffer assessed as fluorescence signal reduction at 10 uM after 10 mins. Type of data set: physicochemical.
Data set [7] is described as follows: Fluorescence quenching assessed as fluorescence signal reduction at 10 uM after 10 mins. Type of data set: physicochemical. The gist of the method:
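CPM (20 μM final) and CoA (5 μM final) reacted to completion in assay buffer (stable plateau, usually ~5 min); adduct solution added to wells preplated with compound; shaken 5 min, equilibrated 5 min at room temperature; fluorescence intensity read as percent signal reduction versus DMSO controls. Flagged as quencher at >20% signal reduction at 10 μM final compound.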

pIC50: −log10 of the molar value. Activity calls are given as the source filed them.

In general, pIC50 refers to −log10 of the IC50, conventionally taken in molar units. `O=S(=O)(Nc1cc(SCc2ccco2)c(O)c2ccccc12)c1ccccc1`: the result in data set [1] and in data set [4] was Active. In addition, the Activity result in data set [2], in data set [3], in data set [6] and in data set [7] was “Not Active” in each case. Also, in data set [5], the pIC50 was 5.68.

As for `O=S(=O)(C[n+]1sc(N(c2ccccc2)c2ccccc2)nc1-c1ccccc1)c1ccccc1.[Br-]`, the result in data set [1] and in data set [4] was inactive. Besides, the Activity result in data set [2], in data set [3], in data set [6] and in data set [7] was “Not Active” throughout. Moreover, the negative-log IC50 (pIC50) in data set [5] is 4.30.

Take `O=S(=O)(C[n+]1sc(Nc2ccccc2)nc1-c1ccccc1)c1ccc2ccccc2c1.[Br-]`: the outcome in data set [1] and in data set [4] was inactive. Moreover, the Activity entry in data set [2], in data set [3], in data set [6] and in data set [7] was “Not Active” throughout. For the same compound, the pIC50 in data set [5] was 4.55.

Take `O=[N+]([O-])c1c(SCc2ccccc2)cc(Cl)c2nonc12`: the outcome in data set [1] and in data set [4] was Active. Further, the Activity result in data set [2], in data set [3], in data set [6] and in data set [7] was “Not Active” throughout. The negative-log IC50 (pIC50) in data set [5] was 5.77.

`O=C1C=CC(=O)N1c1cccc(F)c1`: the outcome in data set [1] and in data set [4] was Active. Besides, the Activity result in data set [2], in data set [3], in data set [6] and in data set [7] was “Not Active” throughout. In addition, the pIC50 in data set [5] was 5.21.

With `O=S(=O)(Nc1cc(Sc2nc3ccccc3s2)c(O)c2ccccc12)c1ccccc1`, the outcome in data set [1] and in data set [4] was Active. Besides, the Activity entry in data set [2], in data set [3], in data set [6] and in data set [7] was “Not Active” in each case. Moreover, the pIC50 in data set [5] is 5.00.

With `COc1ccc(-c2nnc(Sc3ccc([N+](=O)[O-])c4nonc34)[nH]2)cc1`, the result in data set [1] and in data set [4] was Active. Moreover, the Activity entry in data set [2], in data set [3], in data set [6] and in data set [7] was “Not Active” each time. Moreover, in data set [5], the negative-log IC50 (pIC50) is 5.64.

Regarding `O=S(=O)(Nc1cc(Sc2nc[nH]n2)c(O)c2ccccc12)c1ccc(Cl)cc1`, the result in data set [1] was Active. The Activity result in data set [2], in data set [3], in data set [6] and in data set [7] was “Not Active” each time. Also, in data set [4], the outcome was inactive. Moreover, in data set [5], the pIC50 was 5.85.

With `Cn1c(CN2CCOCC2)nnc1Sc1ccc([N+](=O)[O-])c2nonc12`, the result in data set [1] and in data set [4] was Active. In addition, the Activity entry in data set [2], in data set [3], in data set [6] and in data set [7] was “Not Active” each time. In addition, the pIC50 in data set [5] was 5.74.

Regarding `O=S(=O)(Nc1cc(Br)c(O)c2ccccc12)c1ccc(F)cc1`, the outcome in data set [1] and in data set [4] was Active. Besides, the Activity entry in data set [2], in data set [3], in data set [6] and in data set [7] was “Not Active” throughout. Further, the negative logarithm of the IC50 (pIC50) in data set [5] was 5.36.

On to `O=C(O)CSc1cc(Cl)c2nonc2c1[N+](=O)[O-]`, for which the result in data set [1] and in data set [4] was Active. Also, the Activity result in data set [2], in data set [3], in data set [6] and in data set [7] was “Not Active” in each case. Besides, in data set [5], the pIC50 was 4.77.

In the case of `O=C1CC(Sc2nc[nH]n2)C(=O)N1c1ccccc1` (stereo not drawn), the result in data set [1] and in data set [4] was Active. Also, the Activity entry in data set [2], in data set [3], in data set [6] and in data set [7] was “Not Active” throughout. Moreover, the pIC50 in data set [5] was 4.82.

Regarding `O=[N+]([O-])c1cccc(S(=O)(=O)Nc2cc(SCc3ccccc3)c(O)c3ccccc23)c1`, the result in data set [1] and in data set [4] was Active. Also, the Activity entry in data set [2], in data set [3], in data set [6] and in data set [7] was “Not Active” each time. Also, the negative-log IC50 (pIC50) in data set [5] is 5.70.

On to `[Br-].c1ccc(CNc2nc(-c3ccccc3)[n+](-c3ccccc3)s2)cc1`, for which the result in data set [1] and in data set [4] was Active. Besides, the Activity entry in data set [2], in data set [3], in data set [6] and in data set [7] was “Not Active” each time. The pIC50 in data set [5] is 5.62.

Regarding `COc1ccc(N2C(=O)CC(Sc3n[nH]c(-c4ccccc4)n3)C2=O)cc1` (stereo not drawn), the result in data set [1] and in data set [4] was Active. Also, the Activity result in data set [2], in data set [3], in data set [6] and in data set [7] was “Not Active” each time. The pIC50 in data set [5] is 4.68.

As for `Cc1ccc(S(=O)(=O)Nc2cc(Sc3nnnn3-c3ccccc3)c(O)c3ccccc23)cc1`, the outcome in data set [1] and in data set [4] was Active. The Activity result in data set [2], in data set [3], in data set [6] and in data set [7] was “Not Active” throughout. In data set [5], the pIC50 was 5.07.

With `[O-][Cl+3]([O-])([O-])[O-].c1ccc(-c2nc(N(c3ccccc3)c3ccccc3)s[n+]2-c2ccccc2)cc1`, the result in data set [1] and in data set [4] was Active. The Activity result in data set [2], in data set [3], in data set [6] and in data set [7] was “Not Active” each time. For the same compound, the negative-log IC50 (pIC50) in data set [5] is 5.46.

Take `O=[N+]([O-])c1ccccc1-c1nnc(SC2=CS(=O)(=O)c3ccccc32)o1`: the outcome in data set [1] and in data set [4] was Active. For the same compound, the Activity entry in data set [2], in data set [3], in data set [6] and in data set [7] was “Not Active” each time. Further, the pIC50 in data set [5] was 5.24.

Take `O=C1C=CC(=O)N1c1ccc(Br)cc1`: the result in data set [1] and in data set [4] was Active. Besides, the Activity result in data set [2], in data set [3], in data set [6] and in data set [7] was “Not Active” in each case. Further, the negative-log IC50 (pIC50) in data set [5] is 5.52.
